In ChEMBL document CHEMBL1221265, “Synthesis and in vitro antibacterial activity of novel fluoroquinolone derivatives containing substituted piperidines” (Bioorg Med Chem Lett, 2010):
Values after ≈ are worked out from the molar mass of the structure shown.

Legend:
[1] = tested on: Escherichia coli; experiment: Antibacterial activity against Escherichia coli 26 after 18 to 24 hrs by agar dilution method; assay type: functional
Summary of the method: (§1)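 Agar dilution done to NCCLS recommendations. Plates incubated 18–24 h at 35 °C. MIC taken as the lowest concentration of compound that gave no visible bacterial growth.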

[2] = tested on: Enterococcus faecalis; experiment: Antibacterial activity against Enterococcus faecalis ATCC 29212 after 18 to 24 hrs by agar dilution method; assay type: functional; summary of the method: as §1
[3] = tested on: Enterobacter cloacae; experiment: Antibacterial activity against Enterobacter cloacae 45301 after 18 to 24 hrs by agar dilution method; assay type: functional; summary of the method: as §1
[4] = tested on: Staphylococcus aureus; experiment: Antibacterial activity against methicillin-resistant Staphylococcus aureus 08-52 after 18 to 24 hrs by agar dilution method; assay type: functional
Summary of the method: (§2)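 Agar dilution MIC per NCCLS recommendations. MIC is the lowest concentration giving no visible bacterial growth after incubation at 35 °C for 18–24 h.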

[5] = tested on: Staphylococcus epidermidis; experiment: Antibacterial activity against methicillin-resistant Staphylococcus epidermidis 08-18 after 18 to 24 hrs by agar dilution method; assay type: functional; summary of the method: as §2
[6] = tested on: Klebsiella pneumoniae; experiment: Antibacterial activity against Klebsiella pneumoniae 7 after 18 to 24 hrs by agar dilution method; assay type: functional; summary of the method: as §1
[7] = tested on: Streptococcus pyogenes; experiment: Antibacterial activity against Streptococcus pyogenes 06-1 after 18 to 24 hrs by agar dilution method; assay type: functional; summary of the method: as §1
[8] = Cytotoxicity against african green monkey Vero cells after 48 hrs by CPE assay; assay type: cell-based; details: chlorocebus sabaeus
[9] = tested on: Streptococcus pneumoniae; experiment: Antibacterial activity against Streptococcus pneumoniae ATCC 49619 after 18 to 24 hrs by agar dilution method; assay type: functional; summary of the method: as §1
[10] = tested on: Shigella sonnei; experiment: Antibacterial activity against Shigella sonnei 51592 after 18 to 24 hrs by agar dilution method; assay type: functional; summary of the method: as §1
[11] = tested on: Staphylococcus aureus; experiment: Antibacterial activity against Staphylococcus aureus ATCC 29213 after 18 to 24 hrs by agar dilution method; assay type: functional; summary of the method: as §1
[12] = tested on: Staphylococcus epidermidis; experiment: Antibacterial activity against Staphylococcus epidermidis ATCC 12228 after 18 to 24 hrs by agar dilution method; assay type: functional; summary of the method: as §1
[13] = tested on: Pseudomonas aeruginosa; experiment: Antibacterial activity against Pseudomonas aeruginosa 17 after 18 to 24 hrs by agar dilution method; assay type: functional; summary of the method: as §1

Compound | MIC [1] | MIC [2] | MIC [3] | MIC [4] | MIC [5] | MIC [6] | MIC [7] | CC50 at 48 h [8] | MIC [9] | MIC [10] | MIC [11] | MIC [12] | MIC [13]
CO/N=C1/CCN(c2nc3c(cc2F)c(=O)c(C(=O)O)cn3C2CC2)CC1(C)CN (configuration not stated) | 0.5 µg/mL (≈ 1.2 µM) | 32 µg/mL (≈ 76.7 µM) | 4 µg/mL (≈ 9.58 µM) | 8 µg/mL (≈ 19.2 µM) | 0.25 µg/mL (≈ 0.599 µM) | 0.5 µg/mL (≈ 1.2 µM) | 8 µg/mL (≈ 19.2 µM) | 177 µg/mL (≈ 423 µM) | 32 µg/mL (≈ 76.7 µM) | 1 µg/mL (≈ 2.4 µM) | 0.5 µg/mL (≈ 1.2 µM) | 1 µg/mL (≈ 2.4 µM) | 8 µg/mL (≈ 19.2 µM)
CCO/N=C1/CCN(c2nc3c(cc2F)c(=O)c(C(=O)O)cn3C2CC2)CC1(C)CN (configuration not stated) | 1 µg/mL (≈ 2.32 µM) | 4 µg/mL (≈ 9.27 µM) | 8 µg/mL (≈ 18.5 µM) | 8 µg/mL (≈ 18.5 µM) | 0.25 µg/mL (≈ 0.579 µM) | 1 µg/mL (≈ 2.32 µM) | 16 µg/mL (≈ 37.1 µM) | 44.2 µg/mL (≈ 102 µM) | 4 µg/mL (≈ 9.27 µM) | 1 µg/mL (≈ 2.32 µM) | 0.25 µg/mL (≈ 0.579 µM) | 0.5 µg/mL (≈ 1.16 µM) | 16 µg/mL (≈ 37.1 µM)
CO/N=C1/CCN(c2nc3c(cc2F)c(=O)c(C(=O)O)cn3-c2ccc(F)cc2F)CC1(C)CN (configuration not stated) | 8 µg/mL (≈ 16.3 µM) | > 128 µg/mL | 32 µg/mL (≈ 65.4 µM) | 128 µg/mL (≈ 262 µM) | 2 µg/mL (≈ 4.09 µM) | 128 µg/mL (≈ 262 µM) | 64 µg/mL (≈ 131 µM) | 88.4 µg/mL (≈ 181 µM) | 64 µg/mL (≈ 131 µM) | 8 µg/mL (≈ 16.3 µM) | 1 µg/mL (≈ 2.04 µM) | 2 µg/mL (≈ 4.09 µM) | 32 µg/mL (≈ 65.4 µM)
CCO/N=C1/CCN(c2nc3c(cc2F)c(=O)c(C(=O)O)cn3-c2ccc(F)cc2F)CC1(C)CN (configuration not stated) | 8 µg/mL (≈ 15.9 µM) | > 128 µg/mL | 32 µg/mL (≈ 63.6 µM) | 128 µg/mL (≈ 254 µM) | 2 µg/mL (≈ 3.97 µM) | 64 µg/mL (≈ 127 µM) | 64 µg/mL (≈ 127 µM) | 78.8 µg/mL (≈ 156 µM) | 128 µg/mL (≈ 254 µM) | 16 µg/mL (≈ 31.8 µM) | 2 µg/mL (≈ 3.97 µM) | 4 µg/mL (≈ 7.94 µM) | 128 µg/mL (≈ 254 µM)
CO/N=C1/CCN(c2c(F)cc3c(=O)c(C(=O)O)cn(C4CC4)c3c2F)CC1(C)CN (configuration not stated) | 0.5 µg/mL (≈ 1.15 µM) | 64 µg/mL (≈ 147 µM) | 4 µg/mL (≈ 9.21 µM) | 16 µg/mL (≈ 36.8 µM) | 0.25 µg/mL (≈ 0.575 µM) | 64 µg/mL (≈ 147 µM) | 32 µg/mL (≈ 73.7 µM) | 88.4 µg/mL (≈ 203 µM) | 32 µg/mL (≈ 73.7 µM) | 1 µg/mL (≈ 2.3 µM) | 0.25 µg/mL (≈ 0.575 µM) | 0.25 µg/mL (≈ 0.575 µM) | 16 µg/mL (≈ 36.8 µM)
CCO/N=C1/CCN(c2c(F)cc3c(=O)c(C(=O)O)cn(C4CC4)c3c2F)CC1(C)CN (configuration not stated) | 2 µg/mL (≈ 4.46 µM) | 2 µg/mL (≈ 4.46 µM) | 16 µg/mL (≈ 35.7 µM) | 8 µg/mL (≈ 17.8 µM) | 0.25 µg/mL (≈ 0.557 µM) | 2 µg/mL (≈ 4.46 µM) | 16 µg/mL (≈ 35.7 µM) | 62.5 µg/mL (≈ 139 µM) | 8 µg/mL (≈ 17.8 µM) | 2 µg/mL (≈ 4.46 µM) | 0.125 µg/mL (≈ 0.279 µM) | 0.25 µg/mL (≈ 0.557 µM) | 16 µg/mL (≈ 35.7 µM)
CCn1cc(C(=O)O)c(=O)c2cc(F)c(N3CC/C(=N/OC)C(C)(CN)C3)c(F)c21 (configuration not stated) | 8 µg/mL (≈ 18.9 µM) | 128 µg/mL (≈ 303 µM) | 32 µg/mL (≈ 75.8 µM) | 32 µg/mL (≈ 75.8 µM) | 2 µg/mL (≈ 4.73 µM) | 64 µg/mL (≈ 152 µM) | 64 µg/mL (≈ 152 µM) | 315 µg/mL (≈ 746 µM) | 128 µg/mL (≈ 303 µM) | 8 µg/mL (≈ 18.9 µM) | 1 µg/mL (≈ 2.37 µM) | 2 µg/mL (≈ 4.73 µM) | 64 µg/mL (≈ 152 µM)
CCO/N=C1/CCN(c2c(F)cc3c(=O)c(C(=O)O)cn(CC)c3c2F)CC1(C)CN (configuration not stated) | 16 µg/mL (≈ 36.7 µM) | 128 µg/mL (≈ 293 µM) | 128 µg/mL (≈ 293 µM) | 16 µg/mL (≈ 36.7 µM) | 2 µg/mL (≈ 4.58 µM) | 16 µg/mL (≈ 36.7 µM) | 64 µg/mL (≈ 147 µM) | 78.8 µg/mL (≈ 180 µM) | 64 µg/mL (≈ 147 µM) | 32 µg/mL (≈ 73.3 µM) | 2 µg/mL (≈ 4.58 µM) | 4 µg/mL (≈ 9.16 µM) | 128 µg/mL (≈ 293 µM)
CO/N=C1/CCN(c2c(F)cc3c(=O)c(C(=O)O)cn(CCF)c3c2F)CC1(C)CN (configuration not stated) | 8 µg/mL (≈ 18.2 µM) | > 128 µg/mL | 64 µg/mL (≈ 145 µM) | 64 µg/mL (≈ 145 µM) | 2 µg/mL (≈ 4.54 µM) | – | 128 µg/mL (≈ 291 µM) | 315 µg/mL (≈ 715 µM) | 128 µg/mL (≈ 291 µM) | 16 µg/mL (≈ 36.3 µM) | 2 µg/mL (≈ 4.54 µM) | 4 µg/mL (≈ 9.08 µM) | 64 µg/mL (≈ 145 µM)
CCO/N=C1/CCN(c2c(F)cc3c(=O)c(C(=O)O)cn(CCF)c3c2F)CC1(C)CN (configuration not stated) | 16 µg/mL (≈ 35.2 µM) | 128 µg/mL (≈ 282 µM) | 64 µg/mL (≈ 141 µM) | 64 µg/mL (≈ 141 µM) | 4 µg/mL (≈ 8.8 µM) | 64 µg/mL (≈ 141 µM) | 128 µg/mL (≈ 282 µM) | 157 µg/mL (≈ 347 µM) | 128 µg/mL (≈ 282 µM) | 64 µg/mL (≈ 141 µM) | 2 µg/mL (≈ 4.4 µM) | 4 µg/mL (≈ 8.8 µM) | 128 µg/mL (≈ 282 µM)
CO/N=C1/CCN(c2c(F)cc3c(=O)c(C(=O)O)cn4c3c2OC[C@@H]4C)CC1(C)CN (some centres not stated) | 4 µg/mL (≈ 9.25 µM) | 128 µg/mL (≈ 296 µM) | 16 µg/mL (≈ 37 µM) | 64 µg/mL (≈ 148 µM) | 1 µg/mL (≈ 2.31 µM) | 128 µg/mL (≈ 296 µM) | 64 µg/mL (≈ 148 µM) | 177 µg/mL (≈ 409 µM) | 128 µg/mL (≈ 296 µM) | 8 µg/mL (≈ 18.5 µM) | 1 µg/mL (≈ 2.31 µM) | 2 µg/mL (≈ 4.62 µM) | 32 µg/mL (≈ 74 µM)
C[C@H]1COc2c(N3CCN(C)CC3)c(F)cc3c(=O)c(C(=O)O)cn1c23.C[C@H]1COc2c(N3CCN(C)CC3)c(F)cc3c(=O)c(C(=O)O)cn1c23.O [LEVOFLOXACIN] | – | 0.5 µg/mL | 0.125 µg/mL | 16 µg/mL | 0.125 µg/mL | – | 16 µg/mL | > 1000 µg/mL | – | 1 µg/mL | 0.125 µg/mL | 0.25 µg/mL | 0.25 µg/mL
